Tests used:
[1] = Plasma protein binding (human); format: ADME, cell-free
In short: (§1)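 Test substance (0.02 mL) was added to 1.0 mL of heparinized fresh human plasma and incubated about 15 min. Duplicate samples were passed through Sephadex G-25 desalting columns by centrifugation. Eluate and gel were γ-counted for 1 min or to 1% σ error. % bound = net cpm eluate / net cpm (eluate + gel) × 100.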

[2] = (§2) Biodistribution of compound in rat muscle after 5 min of administration.; format: ADME, organism-based, Muscle tissue; conditions: in vivo
In short: (§3)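 Female Sprague-Dawley rats (150–200 g) received the complex in normal saline (~12.5 μCi/mL) through a lateral tail vein at ~25 μCi/kg. Rats were killed by cervical dislocation 5 min after injection. Tissues were washed with saline, blotted, weighed and γ-counted to give percent injected dose/g tissue.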

[3] = system: Rattus norvegicus; experiment: Biodistribution of compound in rat heart after 5 min of administration.; format: ADME, organism-based; conditions: in vivo; in short: as §3
[4] = system: Rattus norvegicus; experiment: Biodistribution of compound in rat brain after 5 min of administration; format: ADME, organism-based; conditions: in vivo
[5] = system: Rattus norvegicus; experiment: Biodistribution of compound in rat lung after 5 min of administration.; format: ADME, organism-based; conditions: in vivo; in short: as §3
[6] = system: Rattus norvegicus; experiment: Biodistribution of compound in rat blood after 5 min of administration.; format: ADME, organism-based; conditions: in vivo; in short: as §3
[7] = system: Rattus norvegicus; experiment: Biodistribution of compound in rat kidney after 5 min of administration.; format: ADME, organism-based; conditions: in vivo; in short: as §3
[8] = system: Rattus norvegicus; experiment: Biodistribution of compound in rat liver after 5 min of administration.; format: ADME, organism-based; conditions: in vivo; in short: as §3
[9] = species: Rattus norvegicus; experiment: (§4) The compound was tested for the plasma binding in rat; format: ADME, organism-based
[10] = system: Rattus norvegicus; experiment: as §2; format: ADME, organism-based, Muscle tissue; conditions: in vivo; in short: as §3
[11] = species: Homo sapiens; experiment: The compound was tested for the plasma binding in human.; format: functional; in short: as §1
[12] = species: Rattus norvegicus; experiment: as §4; format: functional
In short: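 Plasma protein binding was measured in rat plasma samples collected during the rat biodistribution studies, after tail vein injection of the 99mTc complex in saline (~25 μCi/kg).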

Row | Plasma binding [1] | Dose/g [2] | Dose/g [3] | Dose/g [4] | Dose/g [5] | Dose/g [6] | Dose/g [7] | Dose/g [8] | Plasma binding [9] | Dose/g [10] | PPB [11] | PPB [12] | Substance
1 | 90% | – | 4% | – | 1.4% | 0.23% | 6% | 0.45% | 27% | 0.82% | – | – | BIS(TETRAHYDROACENAPHTHENE) TECHNETIUM
2 | – | – | – | – | – | – | – | – | – | – | 11% | 8.9% | BIS(TOLUENE)TECHNETIUM
3 | 95% | 0.56% | 3.3% | 0.06% | 2.5% | 0.49% | 5% | 1.2% | 81% | – | – | – | Bis(1,1,4,6,7-pentamethylindane)technetium
4 | 35% | 0.48% | 1.8% | 0.02% | 0.9% | 0.16% | 9.1% | 0.79% | 32% | – | – | – | Bis(1,2,3,4,5,6,7,8-octahydroanthracene)technetium
5 | 46% | – | 2.4% | – | 1.1% | 0.094% | 8.2% | 0.73% | 22% | 0.66% | – | – | Bis(1,2,3,4-tetramethylbenzene)technetium
6 | – | – | – | – | – | – | – | – | – | – | 36% | 21% | Bis(1,2,3,5-tetramethylbenzene)technetium
7 | 84% | 0.58% | 3% | 0.03% | 1.3% | 0.1% | 7.8% | 0.62% | 21% | – | – | – | Bis(1,2-diethylbenzene)technetium
8 | 83% | 0.63% | 2.8% | 0.04% | 1.1% | 0.24% | 7.3% | 1.4% | 48% | – | – | – | Bis(1,3,5-triethylbenzene)technetium
9 | 64% | 0.64% | 2.8% | 0.03% | 1.2% | 0.09% | 5.1% | 0.46% | 19% | – | – | – | Bis(1,3-diethylbenzene)technetium
10 | 60% | 0.66% | 3.8% | 0.03% | 1.4% | 0.13% | 5.4% | 0.58% | 16% | – | – | – | Bis(1,4-diethylbenzene)technetium
11 | 75% | – | 2.5% | – | 1.1% | 0.16% | 5% | 0.42% | 27% | 0.56% | – | – | Bis(1-methyl-(2-propyl)benzene)technetium
12 | 80% | – | 3.2% | – | 1.3% | 0.18% | 6.5% | 0.38% | 18% | 0.7% | – | – | Bis(5-isopropyl-m-xylene)technetium

The next lines start with the substance.

Row | Substance | Plasma binding [1] | Dose/g [2] | Dose/g [3] | Dose/g [4] | Dose/g [5] | Dose/g [6] | Dose/g [7] | Dose/g [8] | Plasma binding [9] | Dose/g [10] | PPB [11] | PPB [12]
13 | BIS(DODECAHYDROTRIPHENYLENE) TECHNETIUM | 84% | 0.55% | 2.6% | 0.02% | 1% | 0.16% | 12% | 1% | 34% | – | – | –
14 | BIS(HEXAETHYLBENZENE) TECHNETIUM | 84% | 0.33% | 1.3% | 0.06% | 5.7% | 0.4% | 10% | 8.4% | 50% | – | – | –
15 | BIS(HEXAMETHYLBENZENE)TECHNETIUM | 72% | 0.55% | 3% | 0.03% | 1.2% | 0.16% | 6.2% | 0.79% | 57% | – | – | –
16 | BIS(INDAN)TECHNETIUM | 17% | – | 1.1% | – | 0.98% | 0.077% | 11% | 1.7% | 6.8% | 0.23% | – | –
17 | BIS(PENTAMETHYLBENZENE) TECHNETIUM | 55% | 0.66% | 3.5% | 0.02% | 1.6% | 0.14% | 5.5% | 0.45% | 57% | – | – | –
18 | BIS(TRINDAN) TECHNETIUM | 27% | 0.49% | 1.5% | 0.02% | 1% | 0.09% | 9.3% | 1% | 23% | – | – | –
19 | Bis(1,1,4,6-tetramethylindane)technetium | 94% | 0.66% | 3.4% | 0.04% | 1.5% | 0.35% | 6.4% | 0.73% | 75% | – | – | –
20 | Bis(1,2,3,4-tetrahydronaphthalene)technetium | 51% | – | 2.6% | – | 1% | 0.24% | 9.1% | 0.65% | 5.8% | 0.51% | – | –
21 | Bis(1,2,4,5-tetramethylbenzene)technetium | 42% | 0.72% | 2.3% | 0.02% | 1.3% | 0.28% | 9.8% | 0.9% | 18% | – | – | –
22 | Bis(1,3,5-tri-tert-butylbenzene)technetium | 81% | 0.38% | 1% | 0.04% | 1.3% | 0.49% | 8% | 2% | 60% | – | – | –
23 | Bis(4,6-dimethylindane)technetium | 57% | 0.42% | 3.6% | 0.03% | 1.4% | 0.12% | 8.4% | 0.66% | 54% | – | – | –
24 | Bis(toluene)technetium | – | – | – | – | – | – | – | – | – | – | 11% | 8.9%

— ChEMBL document CHEMBL1125797, “Synthesis, characterization and myocardial uptake of cationic bis(arene)technetium(I) complexes” (J Med Chem, 1991)
